Source: paper PMC10549240 (RSC Chemical Biology, 2023)

Tests used:
Bio-PepK-StA [1] = format: binding; conditions: C-terminal truncation of Fluo-PepE, Fig. 3A
Procedure, shortened: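 Fluorescein-labelled PepE variants truncated at the C-terminus (50 nM in water) were mixed 1:1 with serial dilutions of biotin-PepK/streptavidin complex starting at 20 μM. No activation was used. Fluorescence polarization was measured after 30 min (485 nm excitation, 535 nm emission). The read-out was the Δpolarization relative to samples without biotinylated peptide/streptavidin.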

Bio-PepK-StA [2] = assay: Flupol binding assay after Bind&Bite reaction; conditions: covalently stabilized by Bind&Bite, Fig. 3B
Procedure, shortened: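 Equal volumes were mixed with serially diluted biotin-PepK/streptavidin complex starting at 20 μM. Fluorescence polarization was read after 30 min (ex 485/em 535 nm). The read-out was Δpolarization versus samples without biotinylated peptide/streptavidin.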

Env(wt) = assay: Bind&Bite reaction with Env; parameters: species or system HIV-1; conditions: DMEM with 10% FCS
Procedure, shortened: (§1)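 Env trimers (wild-type or C-terminal G4S-PepK fusion) were expressed in FreeStyle 293-F cells and lectin-purified. Biotinylated PepE was either activated in situ (7.1 μM with 71 μM EDC and 177.5 μM NHS, 30 min RT) or used as pre-activated, HPLC-purified NHS ester. It was added 1:10 to Env at 71 nM final in DMEM/10% FCS, giving final peptide 710, 71, 7.1 or 0.71 nM. Mixtures were incubated 30 min RT, run on reducing 10% SDS-PAGE, and blotted. Blots were probed with streptavidin-HRP or goat anti-gp120/anti-goat HRP, with ECL detection.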

Env-PepK = assay: Bind&Bite reaction with Env-PepK in DMEM/10% FCS, SDS-PAGE and Western Blot; parameters: species or system HIV-1; conditions: Env-PepK 71 nM in DMEM with 10% FCS; 30 min RT; streptavidin-HRP blot
Procedure, shortened: as §1

| Substance | affinity of the non-covalent interaction with full-length PepK (Bio-PepK-StA [1]) | further results |
| --- | --- | --- |
| Fluo-Aoa-EIAALEREIAALEREIAALE-NH2 [PepE(-1C)] | very similar to full-length PepE |  |
| Ac-EIAALEREIAALEREIAALER-Aoa-Aoa-Lys(Bio)-NH2 [PepE-Bio] |  | off-target reaction with other components of the medium, in situ activated (Env(wt); in situ activated (EDC/NHS), Fig. 4C): considerable off-target reaction; off-target reactions, pre-activated, purified (Env(wt); pre-activated, purified PepE-Bio, Fig. 4D): largely eliminated; reaction with the PepK tag of Env-PepK (Env-PepK): selective reaction |

The next lines start with results.

| affinity of the non-covalent interaction with full-length PepK (Bio-PepK-StA [1]) | Substance | further results |
| --- | --- | --- |
| complete loss of binding | Fluo-Aoa-EIAALEREIAALERE-NH2 [PepE(-6C)] |  |
| complete loss of binding | Fluo-Aoa-EIAALEREIAALER-NH2 [PepE(-7C)] | concentrations at which the peptide binds to full-length PepK (Bio-PepK-StA [2]): submicromolar |
| very similar to full-length PepE | Fluo-Aoa-EIAALEREIAALEREIAAL-NH2 [PepE(-2C)] |  |
